Legend:
Leishmania mexicana [1] = assay: Antileishmanial activity against Leishmania mexicana MNYC/BZ/62/M379 amastigotes expressing red-shifted firefly luciferase from integrated ribosomal (28S) RNA locus infected in mouse J774.A1 cells assessed as parasite survival at 0.1 uM measured after 96 hrs by luminescence based analysis relative to control; format: functional; conditions: MNYC/BZ/62/M379, J774.A1
[2] = Cytotoxicity against mouse J774.A1 cells assessed as cell survival at 0.1 uM measured after 96 hrs by SYBR Green II dye based analysis relative to control; format: toxicity; conditions: read-out: Survival
In short: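 Uninfected J774A.1 mouse macrophages were plated at 1 × 10⁴ cells/well in DMEM with 10% heat-inactivated FBS and left 3 h at 37 °C to reattach. Compounds were added from DMSO, and analogues were screened at 0.1 μM. After 96 h at 37 °C in 5% CO₂, medium was removed. SYBR Green II (1:1000 in 1% Triton/PBS) was added for 1 h in the dark at room temperature, and fluorescence was read at Ex 485/Em 535 as a DNA-content measure of viability.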

Leishmania mexicana [3] = assay: Antileishmanial activity against Leishmania mexicana MNYC/BZ/62/M379 amastigotes expressing red-shifted firefly luciferase from integrated ribosomal (28S) RNA locus infected in mouse J774.A1 cells assessed as reduction in parasite survival measured after 96 hrs by luminescence based analysis; format: functional, organism-based; conditions: MNYC/BZ/62/M379, J774.A1, 96 h
In short: (§1)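 J774A.1 macrophages infected with stationary-phase luciferase-expressing promastigotes at 10:1 parasites:macrophage, overnight at 37 °C, 5% CO₂. Non-internalized parasites washed off and 1 × 10⁴ cells/well replated in MEM/10% HI-FBS. Compounds in DMSO added as serial 3-fold dilutions (typically 10 μM–1 nM) for 96 h. Luciferase luminescence read; EC50 from log-transformed sigmoidal variable-slope fit. Mean ± SD of ≥2 independent experiments.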

[4] = Cytotoxicity against mouse J774.A1 cells assessed as reduction in cell survival measured after 96 hrs by SYBR Green II dye based analysis; format: toxicity
In short: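 Uninfected J774A.1 macrophages, 1 × 10⁴ cells/well in DMEM/10% HI-FBS, reattached 3 h, then exposed to compounds for 96 h. DNA content read after lysis with SYBR Green II (1:1000 in 1% Triton/PBS), 1 h dark at room temperature, fluorescence Ex 485/Em 535.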

[5] = Therapeutic index, ratio of EC50 for mouse J774.A1 cells to EC50 for antileishmanial activity against Leishmania mexicana MNYC/BZ/62/M379 amastigotes expressing red-shifted firefly luciferase from integrated ribosomal (28S) RNA locus infected in mouse J774.A1 cells; format: toxicity, cell-based; conditions: read-out: TI
[6] = Metabolic stability in pre-warmed pooled human liver microsomes assessed as half life at 1 uM measured upto 60 mins by LC-MS analysis; format: ADME, Microsome
In short: (§2)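 Compound at 1 μM final with 0.5 mg/mL pooled human or mouse liver microsomes, 1.3 mM NADP and 3.3 mM MgCl₂ in 100 mM potassium phosphate, pH 7.4. Reaction started with 1 U/mL G6PD at 37 °C with shaking.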

[7] = Metabolic stability in pre-warmed pooled mouse liver microsomes assessed as half life at 1 uM measured upto 60 mins by LC-MS analysis; format: ADME, Microsome; in short: as §2
Leishmania donovani = assay: Antileishmanial activity against Leishmania donovani amastigotes expressing red-shifted firefly luciferase from integrated ribosomal (28S) RNA locus infected in mouse J774.A1 cells assessed as reduction in parasite growth measured after 96 hrs by luminescence based analysis; format: functional, organism-based; conditions: J774.A1, 96 h; in short: as §1

SMILES	survival at 0.1 µM (Leishmania mexicana [1]) [%]	viability at 96 h, 0.1 µM [2] [%]	EC50 (Leishmania mexicana [3]) [nM]	EC50 at 96 h [4] [nM]	selectivity ratio [5]	half-life at 1 µM [6] [min]	half-life at 1 µM [7] [min]	EC50 (Leishmania donovani) [nM]
COC1=CC(c2ccc(-c3ccc(OC)cc3)[nH]2)=N/C1=C\NC1CCCCCC1.Cl	-0.02	77.3	18.8	450	24	> 60	> 60	
COC1=CC(c2ccc[nH]2)=N/C1=C\Nc1ccc(C)cc1.Cl	5.49	50.8	41	171	4.2	30	28.9	
C(/NCC1CCCCCC1)=C1/N=C(c2ccc[nH]2)C2=C1CCCC2.Cl	16.1	75				> 60	> 60	
COC1=CC(c2ccc[nH]2)=N/C1=C\N[C@H]1CC[C@H](NC(=O)OC(C)(C)C)CC1	28.3	51.1	87.7	2990	34	8.45	9.71	
C[C@H]1CC[C@H](N/C=C2\N=C(c3ccc[nH]3)C=C2Oc2ccc(Cl)cc2)CC1	27.5	80.1	72.3	321	4.4			
COC1=CC(c2ccc[nH]2)=N/C1=C\Nc1cccc(Cl)c1.Cl	13.6	65.3	91.5	570	6.2	> 60		
Cc1ccc(N/C=C2\N=C(c3ccc[nH]3)C3=C2CCCC3)cc1.Cl	112	95.1				42.1		
CC1=C(C)/C(=C/NC23CC4CC(CC(C4)C2)C3)N=C1c1[nH]c(C)cc1C	12.5	93.2	46.5	667	14			
COC1=CC(c2ccc[nH]2)=N/C1=C\Nc1ccc(Cl)c(Cl)c1.Cl	23.8	67.5	100	> 1000	> 10	56.2		
COC1=CC(c2ccc(Cc3ccc(OC)cc3)[nH]2)=N/C1=C\NC12CC3CC(CC(C3)C1)C2.Cl	-0.05	59.6	11.3	> 1000	> 88	> 60	> 60	
Clc1ccc(OC2=CC(c3ccc[nH]3)=N/C2=C\NC2CCCCCC2)cc1	19.8	100	63.7	367	5.8			
COC1=CC(c2ccc[nH]2)=N/C1=C\Nc1cccc(OC(F)(F)F)c1.Cl	11.4	83.7	54	760	14	> 60	15.8	
COC1=CC(c2ccc(Cc3ccc(OC)cc3)[nH]2)=N/C1=C\NC1CCCC1.Cl	1.4	86.6	23.8	717	30	11.7		
COC1=CC(c2ccc[nH]2)=N/C1=C\Nc1ccccc1	14.3	72.8	73	1040	14			226
CCc1c[nH]c(C2=N/C(=C\NC3CCCCCC3)C(C)=C2C)c1.Cl	23.8	63.3	117	1330	11	> 60	11	
CCc1ccc(C2=N/C(=C\NC3CCCCCC3)C(OC)=C2)[nH]1.Cl	0.3	52.5	37.1	512	14	> 60		

SMILES	survival at 0.1 µM (Leishmania mexicana [1]) [%]	viability at 96 h, 0.1 µM [2] [%]	EC50 (Leishmania mexicana [3]) [nM]	EC50 at 96 h [4] [nM]	selectivity ratio [5]	half-life at 1 µM [6] [min]	half-life at 1 µM [7] [min]	EC50 (Leishmania donovani) [nM]
COC1=CC(c2ccc(Cc3ccc(OC)cc3)[nH]2)=N/C1=C\NC1CCCCCCC1.Cl	-0.11	84.8	15.8	547	35	50.8		
CCCCCCN/C=C1\N=C(c2ccc[nH]2)C=C1Oc1ccc(OC(F)(F)F)cc1	46.1	110	303	1100	3.6			
COC1=CC(c2ccc[nH]2)=N/C1=C\NC1CCN(Cc2ccccc2)CC1	24.6	124	79.5	625	7.9			
CCCCCCCCCCCCCCCCOP(=O)([O-])OCC[N+](C)(C)C [MILTEFOSINE]	0.02	39.2	3460	> 100000	> 29			
CCCCCCCCCCCN/C=C1\N=C(c2ccc[nH]2)C=C1OC	11.9	112	47.5	> 1000	> 21			
FC(F)(F)Oc1ccc(OC2=CC(c3ccc[nH]3)=N/C2=C\N[C@H]2CC[C@H](C(F)(F)F)CC2)cc1	33.2	108	88.7	852	9.6			
COC1=CC(c2ccc[nH]2)=N/C1=C\Nc1ccc2c(c1)OCCO2.Cl	9.03	77.3	32	> 1000	> 31	> 60	15.8	
COC1=CC(c2ccc[nH]2)=N/C1=C\Nc1ccc(OC(F)(F)F)cc1.Cl	18.9	89.6	72.5	> 1000	> 14	> 60		
COC1=CC(c2ccc[nH]2)=N/C1=C\Nc1ccc(Cl)cc1	9.85	95.4	47	> 1000	> 21			
COC1=CC(c2ccc(Cc3ccc(OC)cc3)[nH]2)=N/C1=C\NC1CCCCCC1.Cl	-0.11	84.6	16.2	959	59	25.6		
COC1=CC(c2ccc(Cc3ccc(OC)cc3)[nH]2)=N/C1=C\NC1CCCCC1.Cl	0.01	84.6	22.6	946	42	19.7		
COC1=CC(c2ccc[nH]2)=N/C1=C\Nc1ccc(Oc2ccc(OC)cc2)cc1	8.65	50.2	66	> 1000	> 15	> 60	30.1	
Cc1ccc(Oc2ccc(N/C=C3\N=C(c4ccc[nH]4)C4=C3CCCC4)cc2)cc1.Cl	102	58.2				> 60	> 60	
Cl.FC(F)(F)Oc1ccc(OC2=CC(c3ccc[nH]3)=N/C2=C\NC23CC4CC(CC(C4)C2)C3)cc1	35.7	80.7	41	353	8.6	> 60	> 60	
FC(F)(F)Oc1ccc(OC2=CC(c3ccc[nH]3)=N/C2=C\NC2CCCCCCC2)cc1	37.6	92.9	99	982	9.9			
COc1ccc(Oc2ccc(N/C=C3\N=C(c4ccc[nH]4)C4=C3CCCC4)cc2)cc1.Cl	89.8	62.5				> 60	> 60	

From ChEMBL document CHEMBL5506039, “Discovery and Optimization of Tambjamines as a Novel Class of Antileishmanial Agents” (J Med Chem, 2024)
